Reference: ChEMBL document CHEMBL1255358, “Relation between genetic markers of drug resistance and susceptibility profile of clinical Neisseria gonorrhoeae strains” (2008)

Key:
Assay type in all cases: functional
Neisseria gonorrhoeae [1] = test: Antimicrobial activity against Neisseria gonorrhoeae obtained from patient with uncomplicated gonorrhea expressing tetM mutant gene in combination with variants of other gene loci assessed as percentage intermediate isolates by agar dilution method
Summary of the method: (§1)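 Clinical N. gonorrhoeae isolates were shipped frozen on dry ice and recovered from cryobeads on GC agar. They were subcultured once and then tested by agar dilution on GC agar with PolyViteX supplement, with ATCC 49226 as the control strain. Susceptible, intermediate or resistant status was set by CLSI criteria. Genotype came from PCR for blaTEM-1/tet(M) and from primer-extension minisequencing with MALDI-TOF detection of SNPs.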

Neisseria gonorrhoeae [2] = test: Antimicrobial activity against Neisseria gonorrhoeae obtained from patient with uncomplicated gonorrhea expressing mtrR mutant gene assessed as percentage intermediate isolates by agar dilution method
Summary of the method: (§2)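 Clinical isolates shipped frozen on dry ice to a central lab, recovered from cryobeads onto GC agar and subcultured once. MICs were determined by agar dilution on GC agar supplemented with PolyViteX, with strain ATCC 49226 as control. Isolates were classed susceptible, intermediate or resistant by current CLSI criteria. Genotypes were assigned by PCR, and by minisequencing with MALDI-TOF mass spectrometry.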

Neisseria gonorrhoeae [3] = test: Antimicrobial activity against Neisseria gonorrhoeae obtained from patient with uncomplicated gonorrhea expressing rpsJ and penB mutant gene assessed as incidence of resistant isolates by agar dilution method; summary of the method: as §1
Neisseria gonorrhoeae [4] = test: Antimicrobial activity against Neisseria gonorrhoeae obtained from patient with uncomplicated gonorrhea expressing rpsJ mutant gene assessed as incidence of resistant isolates by agar dilution method; summary of the method: as §1
Neisseria gonorrhoeae [5] = test: Antimicrobial activity against Neisseria gonorrhoeae obtained from patient with uncomplicated gonorrhea assessed as incidence of resistant isolates by agar dilution method; summary of the method: as §2
Neisseria gonorrhoeae [6] = test: Antimicrobial activity against Neisseria gonorrhoeae obtained from patient with uncomplicated gonorrhea expressing rpsJ and mtrR mutant gene assessed as incidence of susceptible isolates by agar dilution method; summary of the method: as §1
Neisseria gonorrhoeae [7] = test: Antimicrobial activity against Neisseria gonorrhoeae obtained from patient with uncomplicated gonorrhea expressing rpsJ and penB mutant gene assessed as percentage intermediate isolates by agar dilution method; summary of the method: as §1
Neisseria gonorrhoeae [8] = test: Antimicrobial activity against Neisseria gonorrhoeae obtained from patient with uncomplicated gonorrhea expressing mtrR mutant gene assessed as incidence of susceptible isolates by agar dilution method; summary of the method: as §2
Neisseria gonorrhoeae [9] = test: Antimicrobial activity against Neisseria gonorrhoeae obtained from patient with uncomplicated gonorrhea expressing rpsJ and mtrR mutant gene assessed as percentage intermediate isolates by agar dilution method; summary of the method: as §1
Neisseria gonorrhoeae [10] = test: Antimicrobial activity against Neisseria gonorrhoeae obtained from patient with uncomplicated gonorrhea expressing tetM mutant gene in combination with variants of other gene loci assessed as incidence of resistant isolates by agar dilution method; summary of the method: as §1
Neisseria gonorrhoeae [11] = test: Antimicrobial activity against Neisseria gonorrhoeae obtained from patient with uncomplicated gonorrhea expressing rpsJ mutant gene assessed as incidence of susceptible isolates by agar dilution method; summary of the method: as §1
Neisseria gonorrhoeae [12] = test: Antimicrobial activity against Neisseria gonorrhoeae obtained from patient with uncomplicated gonorrhea expressing rpsJ mutant gene assessed as percentage intermediate isolates by agar dilution method; summary of the method: as §1
Neisseria gonorrhoeae [13] = test: Antimicrobial activity against Neisseria gonorrhoeae obtained from patient with uncomplicated gonorrhea expressing rpsJ, penB and mtrR mutant gene assessed as incidence of susceptible isolates by agar dilution method; summary of the method: as §1
Neisseria gonorrhoeae [14] = test: Antimicrobial activity against Neisseria gonorrhoeae obtained from patient with uncomplicated gonorrhea expressing tetM mutant gene in combination with variants of other gene loci assessed as incidence of susceptible isolates by agar dilution method; summary of the method: as §1
Neisseria gonorrhoeae [15] = test: Antimicrobial activity against Neisseria gonorrhoeae obtained from patient with uncomplicated gonorrhea expressing rpsJ and mtrR mutant gene assessed as incidence of resistant isolates by agar dilution method; summary of the method: as §1
Neisseria gonorrhoeae [16] = test: Antimicrobial activity against Neisseria gonorrhoeae obtained from patient with uncomplicated gonorrhea expressing mtrR mutant gene assessed as incidence of resistant isolates by agar dilution method; summary of the method: as §2
Neisseria gonorrhoeae [17] = test: Antimicrobial activity against Neisseria gonorrhoeae obtained from patient with uncomplicated gonorrhea expressing penA mutant gene assessed as percentage intermediate isolates by agar dilution method; summary of the method: as §2
Neisseria gonorrhoeae [18] = test: Antimicrobial activity against Neisseria gonorrhoeae obtained from patient with uncomplicated gonorrhea expressing rpsJ, penB and mtrR mutant gene assessed as incidence of resistant isolates by agar dilution method; summary of the method: as §1
Neisseria gonorrhoeae [19] = test: Antimicrobial activity against Neisseria gonorrhoeae obtained from patient with uncomplicated gonorrhea assessed as percentage intermediate isolates by agar dilution method
Summary of the method: (§3)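 Agar dilution MICs on GC agar supplemented with PolyViteX, tested against penicillin, tetracycline and fluoroquinolones. Clinical isolates were shipped frozen on dry ice to a central laboratory, recovered from cryobeads on GC agar plates and subcultured once before testing. Strain ATCC 49226 served as the control. Isolates were classed susceptible, intermediate or resistant using current CLSI interpretive criteria.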

Neisseria gonorrhoeae [20] = test: Antimicrobial activity against Neisseria gonorrhoeae obtained from patient with uncomplicated gonorrhea expressing rpsJ and penB mutant gene assessed as incidence of susceptible isolates by agar dilution method; summary of the method: as §1
Neisseria gonorrhoeae [21] = test: Antimicrobial activity against Neisseria gonorrhoeae obtained from patient with uncomplicated gonorrhea expressing rpsJ, penB and mtrR mutant gene assessed as percentage intermediate isolates by agar dilution method; summary of the method: as §1
Neisseria gonorrhoeae [22] = test: Antimicrobial activity against Neisseria gonorrhoeae obtained from patient with uncomplicated gonorrhea assessed as incidence of susceptible isolates by agar dilution method; summary of the method: as §3
Neisseria gonorrhoeae [23] = test: Antimicrobial activity against Neisseria gonorrhoeae obtained from patient with uncomplicated gonorrhea expressing penA and mtrR mutant gene assessed as percentage intermediate isolates by agar dilution method; summary of the method: as §2
Neisseria gonorrhoeae [24] = test: Antimicrobial activity against Neisseria gonorrhoeae obtained from patient with uncomplicated gonorrhea expressing penB mutant gene assessed as incidence of resistant isolates by agar dilution method; summary of the method: as §2
Neisseria gonorrhoeae [25] = test: Antimicrobial activity against Neisseria gonorrhoeae obtained from patient with uncomplicated gonorrhea expressing penA and penB mutant gene assessed as percentage intermediate isolates by agar dilution method; summary of the method: as §2
Neisseria gonorrhoeae [26] = test: Antimicrobial activity against Neisseria gonorrhoeae obtained from patient with uncomplicated gonorrhea expressing penA, penB and mtrR mutant gene assessed as incidence of resistant isolates by agar dilution method; summary of the method: as §2
Neisseria gonorrhoeae [27] = test: Antimicrobial activity against Neisseria gonorrhoeae obtained from patient with uncomplicated gonorrhea expressing penA and ponA mutant gene assessed as incidence of susceptible isolates by agar dilution method; summary of the method: as §2
Neisseria gonorrhoeae [28] = test: Antimicrobial activity against Neisseria gonorrhoeae obtained from patient with uncomplicated gonorrhea expressing penA and penB mutant gene assessed as incidence of resistant isolates by agar dilution method; summary of the method: as §2
Neisseria gonorrhoeae [29] = test: Antimicrobial activity against Neisseria gonorrhoeae obtained from patient with uncomplicated gonorrhea expressing penA mutant gene assessed as incidence of susceptible isolates by agar dilution method; summary of the method: as §2
Neisseria gonorrhoeae [30] = test: Antimicrobial activity against Neisseria gonorrhoeae obtained from patient with uncomplicated gonorrhea expressing penA, penB, ponA and mtrR mutant gene assessed as incidence of susceptible isolates by agar dilution method; summary of the method: as §2
Neisseria gonorrhoeae [31] = test: Antimicrobial activity against Neisseria gonorrhoeae obtained from patient with uncomplicated gonorrhea expressing penA and mtrR mutant gene assessed as incidence of susceptible isolates by agar dilution method; summary of the method: as §2
Neisseria gonorrhoeae [32] = test: Antimicrobial activity against Neisseria gonorrhoeae obtained from patient with uncomplicated gonorrhea expressing penA, ponA and mtrR mutant gene assessed as incidence of resistant isolates by agar dilution method; summary of the method: as §2
Neisseria gonorrhoeae [33] = test: Antimicrobial activity against Neisseria gonorrhoeae obtained from patient with uncomplicated gonorrhea expressing penA and penB mutant gene assessed as incidence of susceptible isolates by agar dilution method; summary of the method: as §2
Neisseria gonorrhoeae [34] = test: Antimicrobial activity against Neisseria gonorrhoeae obtained from patient with uncomplicated gonorrhea expressing penA, penB and ponA mutant gene assessed as incidence of susceptible isolates by agar dilution method; summary of the method: as §2
Neisseria gonorrhoeae [35] = test: Antimicrobial activity against Neisseria gonorrhoeae obtained from patient with uncomplicated gonorrhea expressing penA, ponA and mtrR mutant gene assessed as percentage intermediate isolates by agar dilution method; summary of the method: as §2
Neisseria gonorrhoeae [36] = test: Antimicrobial activity against Neisseria gonorrhoeae obtained from patient with uncomplicated gonorrhea expressing penA, penB, ponA and mtrR mutant gene assessed as percentage intermediate isolates by agar dilution method; summary of the method: as §2
Neisseria gonorrhoeae [37] = test: Antimicrobial activity against Neisseria gonorrhoeae obtained from patient with uncomplicated gonorrhea expressing beta-lactamase TEM-1 mutant gene assessed as incidence of resistant isolates by agar dilution method; summary of the method: as §2
Neisseria gonorrhoeae [38] = test: Antimicrobial activity against Neisseria gonorrhoeae obtained from patient with uncomplicated gonorrhea expressing penA and ponA mutant gene assessed as incidence of resistant isolates by agar dilution method; summary of the method: as §2
Neisseria gonorrhoeae [39] = test: Antimicrobial activity against Neisseria gonorrhoeae obtained from patient with uncomplicated gonorrhea expressing penA, penB, ponA and mtrR mutant gene assessed as incidence of resistant isolates by agar dilution method; summary of the method: as §2
Neisseria gonorrhoeae [40] = test: Antimicrobial activity against Neisseria gonorrhoeae obtained from patient with uncomplicated gonorrhea expressing penA and ponA mutant gene assessed as percentage intermediate isolates by agar dilution method; summary of the method: as §2
Neisseria gonorrhoeae [41] = test: Antimicrobial activity against Neisseria gonorrhoeae obtained from patient with uncomplicated gonorrhea expressing penB mutant gene assessed as incidence of susceptible isolates by agar dilution method; summary of the method: as §1
Neisseria gonorrhoeae [42] = test: Antimicrobial activity against Neisseria gonorrhoeae obtained from patient with uncomplicated gonorrhea expressing penA, ponA and mtrR mutant gene assessed as incidence of susceptible isolates by agar dilution method; summary of the method: as §2
Neisseria gonorrhoeae [43] = test: Antimicrobial activity against Neisseria gonorrhoeae obtained from patient with uncomplicated gonorrhea expressing penA mutant gene assessed as incidence of resistant isolates by agar dilution method; summary of the method: as §2
Neisseria gonorrhoeae [44] = test: Antimicrobial activity against Neisseria gonorrhoeae obtained from patient with uncomplicated gonorrhea expressing penA, penB and ponA mutant gene assessed as incidence of resistant isolates by agar dilution method; summary of the method: as §2
Neisseria gonorrhoeae [45] = test: Antimicrobial activity against Neisseria gonorrhoeae obtained from patient with uncomplicated gonorrhea expressing penB mutant gene assessed as percentage intermediate isolates by agar dilution method; summary of the method: as §1
Neisseria gonorrhoeae [46] = test: Antimicrobial activity against Neisseria gonorrhoeae obtained from patient with uncomplicated gonorrhea expressing beta-lactamase TEM-1 mutant gene assessed as percentage intermediate isolates by agar dilution method; summary of the method: as §2
Neisseria gonorrhoeae [47] = test: Antimicrobial activity against Neisseria gonorrhoeae obtained from patient with uncomplicated gonorrhea expressing penA and mtrR mutant gene assessed as incidence of resistant isolates by agar dilution method; summary of the method: as §2
Neisseria gonorrhoeae [48] = test: Antimicrobial activity against Neisseria gonorrhoeae obtained from patient with uncomplicated gonorrhea expressing beta-lactamase TEM-1 mutant gene assessed as incidence of susceptible isolates by agar dilution method; summary of the method: as §2
Neisseria gonorrhoeae [49] = test: Antimicrobial activity against Neisseria gonorrhoeae obtained from patient with uncomplicated gonorrhea expressing penA, penB and ponA mutant gene assessed as percentage intermediate isolates by agar dilution method; summary of the method: as §2
Neisseria gonorrhoeae [50] = test: Antimicrobial activity against Neisseria gonorrhoeae obtained from patient with uncomplicated gonorrhea expressing penA, penB and mtrR mutant gene assessed as incidence of susceptible isolates by agar dilution method; summary of the method: as §2
Neisseria gonorrhoeae [51] = test: Antimicrobial activity against Neisseria gonorrhoeae obtained from patient with uncomplicated gonorrhea expressing penA, penB and mtrR mutant gene assessed as percentage intermediate isolates by agar dilution method; summary of the method: as §2

CN(C)[C@@H]1C(O)=C(C(N)=O)C(=O)[C@@]2(O)C(O)=C3C(=O)c4c(O)cccc4[C@@](C)(O)[C@H]3C[C@@H]12 [TETRACYCLINE] was tested, and the Activity (Neisseria gonorrhoeae [1]) was 0%, the Activity (Neisseria gonorrhoeae [2]) was 0% and the Activity (Neisseria gonorrhoeae [3]) was 54%. For the same compound, the Activity (Neisseria gonorrhoeae [4]) was 18.7%, the Activity (Neisseria gonorrhoeae [5]) was 0% and the Activity (Neisseria gonorrhoeae [6]) was 26.9%. The Activity (Neisseria gonorrhoeae [7]) was 25.3%, the Activity (Neisseria gonorrhoeae [8]) was 100% and the Activity (Neisseria gonorrhoeae [9]) was 26.9%. It also gave an Activity (Neisseria gonorrhoeae [10]) of 100%, an Activity (Neisseria gonorrhoeae [11]) of 30.5% and an Activity (Neisseria gonorrhoeae [12]) of 50.8%. For the same compound, the Activity (Neisseria gonorrhoeae [13]) was 20.9%, the Activity (Neisseria gonorrhoeae [14]) was 0% and the Activity (Neisseria gonorrhoeae [15]) was 46.2%. The Activity (Neisseria gonorrhoeae [16]) was 0%, the Activity (Neisseria gonorrhoeae [17]) was 0% and the Activity (Neisseria gonorrhoeae [18]) was 56.1%. It also gave an Activity (Neisseria gonorrhoeae [19]) of 16.5%, an Activity (Neisseria gonorrhoeae [20]) of 20.7% and an Activity (Neisseria gonorrhoeae [21]) of 23%. It also gave an Activity (Neisseria gonorrhoeae [22]) of 83.5%.
CC1(C)S[C@@H]2[C@H](NC(=O)Cc3ccccc3)C(=O)N2[C@H]1C(=O)O [PENICILLIN G] gave an Activity (Neisseria gonorrhoeae [23]) of 60%, an Activity (Neisseria gonorrhoeae [24]) of 0% and an Activity (Neisseria gonorrhoeae [25]) of 71.4%. The Activity (Neisseria gonorrhoeae [2]) was 0%, the Activity (Neisseria gonorrhoeae [26]) was 0% and the Activity (Neisseria gonorrhoeae [27]) was 15.4%. It also gave an Activity (Neisseria gonorrhoeae [28]) of 0%, an Activity (Neisseria gonorrhoeae [29]) of 49% and an Activity (Neisseria gonorrhoeae [30]) of 11.3%. The Activity (Neisseria gonorrhoeae [31]) was 33.3%, the Activity (Neisseria gonorrhoeae [5]) was 0% and the Activity (Neisseria gonorrhoeae [8]) was 100%. It also gave an Activity (Neisseria gonorrhoeae [32]) of 8%, an Activity (Neisseria gonorrhoeae [33]) of 28.6% and an Activity (Neisseria gonorrhoeae [34]) of 7.9%. The Activity (Neisseria gonorrhoeae [35]) was 82.3%, the Activity (Neisseria gonorrhoeae [36]) was 71.4% and the Activity (Neisseria gonorrhoeae [37]) was 83.3%. It also gave an Activity (Neisseria gonorrhoeae [38]) of 5.1%, an Activity (Neisseria gonorrhoeae [39]) of 17.3% and an Activity (Neisseria gonorrhoeae [40]) of 79.5%. It also gave an Activity (Neisseria gonorrhoeae [41]) of 100%, an Activity (Neisseria gonorrhoeae [42]) of 9.7% and an Activity (Neisseria gonorrhoeae [16]) of 0%. The Activity (Neisseria gonorrhoeae [43]) was 3.9%, the Activity (Neisseria gonorrhoeae [17]) was 47.1% and the Activity (Neisseria gonorrhoeae [19]) was 9.3%. The Activity (Neisseria gonorrhoeae [44]) was 9.2%, the Activity (Neisseria gonorrhoeae [45]) was 0% and the Activity (Neisseria gonorrhoeae [46]) was 16.7%. The Activity (Neisseria gonorrhoeae [47]) was 6.7%, the Activity (Neisseria gonorrhoeae [48]) was 0% and the Activity (Neisseria gonorrhoeae [49]) was 82.8%. It also gave an Activity (Neisseria gonorrhoeae [50]) of 50%, an Activity (Neisseria gonorrhoeae [22]) of 90.7% and an Activity (Neisseria gonorrhoeae [51]) of 50%.
O=C(O)c1cn(C2CC2)c2cc(N3CCNCC3)c(F)cc2c1=O [CIPROFLOXACIN] showed an Activity (Neisseria gonorrhoeae [5]) of 0%, an Activity (Neisseria gonorrhoeae [17]) of 0% and an Activity (Neisseria gonorrhoeae [19]) of 0.7%. The Activity (Neisseria gonorrhoeae [22]) was 99.3%.
